Drawing on ChEMBL document CHEMBL1157328, “Linear sesquiterpene lactones from Anthemis auriculata and their antibacterial activity” (2006), this text covers MIC for seven compounds.

≈ marks a conversion by molar mass, not a printed value.

Usually MIC stands for the least concentration at which growth counts as inhibited. Read a low MIC as inhibition by little substance.

The test system of one assay is Escherichia coli. The assay can be described thus: Antibacterial activity against Escherichia coli ATCC 35218 after 48 hrs by serial dilution technique. Type of assay: functional. The settings on record: ATCC 35218, 48 h. The procedure, abridged:
(§1)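 Broth microdilution MIC in 96-well plates. Compounds dissolved at 10 mg/mL in DMSO, diluted in nutrient medium to 1000 μg/mL, tested at final […] in serial dilution. Bacteria grown overnight at 37 °C in TSB (~10^9 cells/mL), adjusted with sterile saline to ~1.0×10^5 per well. Plates incubated 48 h at 37 °C.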

The test system of assay [1] is Agrobacterium tumefaciens. The assay can be described thus: Antibacterial activity against Agrobacterium tumefaciens A281 after 48 hrs by serial dilution technique. The settings on record: A281, 48 h. Type of assay: functional. The method in brief:
as §1

Another assay has as its system Pseudomonas tolaasii. The assay can be described thus: Antibacterial activity against Pseudomonas tolaasii after 48 hrs by serial dilution technique. The class given is functional. The method in brief:
as §1

The subject of a further assay is Salmonella enteritidis. As to the kind of experiment: Antibacterial activity against Salmonella enteritidis ATCC 13076 after 48 hrs by serial dilution technique. Type of assay: functional, Salmonella enterica subsp. enterica serovar Enteritidis. The settings on record: Salmonella enterica, ATCC 13076, 48 h. The procedure, abridged:
as §1

The test system of the next assay is Staphylococcus aureus. The assay can be described thus: Antibacterial activity against Staphylococcus aureus ATCC 6538 after 48 hrs by serial dilution technique. The class given is functional. Conditions: ATCC 6538, 48 h. The procedure, abridged:
as §1

Assay [2] relates to Micrococcus luteus. As to the kind of experiment: Antibacterial activity against Micrococcus luteus isolate after 48 hrs by serial dilution technique. Type of assay: functional. The procedure, abridged: as §1
The test system of assay [3] is Micrococcus luteus. The assay can be described thus: Antibacterial activity against Sarcina lutea ATCC 9341 after 48 hrs by serial dilution technique. Type of assay: functional. The settings on record: ATCC 9341, 48 h. The procedure, abridged:
as §1

The subject of a further assay is Bacillus cereus. As to the kind of experiment: Antibacterial activity against Bacillus cereus isolate after 48 hrs by serial dilution technique. Type of assay: functional. The procedure, abridged:
as §1

In a further assay the test system is Candida albicans. As to the kind of experiment: Antifungal activity against Candida albicans isolate after 72 hrs by serial dilution technique. The class given is functional. The procedure, abridged: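 Candida albicans clinical isolate kept on Sabouraud agar at +4 °C, subcultured monthly. Compounds dissolved at 10 mg/mL in DMSO, diluted in medium to 1000 μg/mL, tested at final […] by serial microdilution in 96-well plates. Inoculum adjusted with saline to ~1.0×10^5 per well. Incubated 72 h at 28 °C. MIC recorded.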

A further assay deals with Proteus mirabilis. The assay can be described thus: Antibacterial activity against Proteus mirabilis isolate after 48 hrs by serial dilution technique. Type of assay: functional. The procedure, abridged: as §1
Another assay relates to Pseudomonas aeruginosa. As to the kind of experiment: Antibacterial activity against Pseudomonas aeruginosa isolate after 48 hrs by serial dilution technique. Type of assay: functional. The procedure, abridged:
as §1

Turning to `COC(=O)c1ccc(O)c(OC)c1` [METHYL VANILLATE], the MIC was determined as 275 µM (≈ 50 µg/mL) against Escherichia coli; 275 µM (≈ 50 µg/mL) in [1]; 275 µM (≈ 50 µg/mL) with Pseudomonas tolaasii; 275 µM (≈ 50 µg/mL) with Salmonella enteritidis; 137 µM (≈ 25 µg/mL) in the assay with Staphylococcus aureus; 137 µM (≈ 25 µg/mL) in the assay on Micrococcus luteus [2]. In addition, the MIC against Micrococcus luteus [3] amounted to 137 µM (≈ 25 µg/mL); against Bacillus cereus, 137 µM (≈ 25 µg/mL); with Candida albicans it was 275 µM (≈ 50 µg/mL).

Consider `CN[C@@H]1[C@H](O[C@H]2[C@H](O[C@H]3[C@H](O)[C@@H](O)[C@H](N=C(N)N)[C@@H](O)[C@@H]3N=C(N)N)O[C@@H](C)[C@]2(O)C=O)O[C@@H](CO)[C@H](O)[C@H]1O` [STREPTOMYCIN], for which the MIC against Escherichia coli worked out at 68.6 µM (≈ 39.9 µg/mL); in the assay on Proteus mirabilis, 137 µM (≈ 79.8 µg/mL); in [1], 68.6 µM (≈ 39.9 µg/mL); in the assay with Pseudomonas tolaasii it was 137 µM (≈ 79.8 µg/mL); in the assay on Salmonella enteritidis, 137 µM (≈ 79.8 µg/mL); against Staphylococcus aureus, 34.3 µM (≈ 19.9 µg/mL). The MIC in the assay with Micrococcus luteus [2], against Micrococcus luteus [3] and against Bacillus cereus was 34.3 µM (≈ 19.9 µg/mL) throughout.

In turn, `c1ccc(-c2ccc(C(c3ccccc3)n3ccnc3)cc2)cc1` (stereo not drawn) [BIFONAZOLE] gave an MIC with Candida albicans of 644 µM (≈ 200 µg/mL).

`C=C1C(=O)OCC1C/C=C(\C)CC(=O)C=C(C)C` (stereo not drawn) [ANTHECOTULIDE]: the MIC against Escherichia coli is 101 µM (≈ 25.1 µg/mL); against Proteus mirabilis it was 202 µM (≈ 50.2 µg/mL); in [1] it was 101 µM (≈ 25.1 µg/mL); against Pseudomonas aeruginosa, 202 µM (≈ 50.2 µg/mL); against Pseudomonas tolaasii, 202 µM (≈ 50.2 µg/mL); against Salmonella enteritidis, 202 µM (≈ 50.2 µg/mL). The MIC in the assay with Staphylococcus aureus stood at 101 µM (≈ 25.1 µg/mL); against Micrococcus luteus [2], 101 µM (≈ 25.1 µg/mL); in the assay with Micrococcus luteus [3] it was 51 µM (≈ 12.7 µg/mL); in the assay with Bacillus cereus, 51 µM (≈ 12.7 µg/mL); with Candida albicans, 101 µM (≈ 25.1 µg/mL).

Consider `C=C1C(=O)OC[C@H]1[C@@H](O)/C=C(\C)CC(=O)C=C(C)C`, for which the MIC is 189 µM (≈ 50 µg/mL) with Escherichia coli; 189 µM (≈ 50 µg/mL) with Proteus mirabilis; 94.7 µM (≈ 25 µg/mL) in [1]; 189 µM (≈ 50 µg/mL) with Pseudomonas aeruginosa; 189 µM (≈ 50 µg/mL) against Pseudomonas tolaasii; 189 µM (≈ 50 µg/mL) with Salmonella enteritidis. For the same compound, the MIC amounted to 47 µM (≈ 12.4 µg/mL) in the assay on Staphylococcus aureus; 94.7 µM (≈ 25 µg/mL) in the assay on Micrococcus luteus [2]; 47 µM (≈ 12.4 µg/mL) against Micrococcus luteus [3]; 94.7 µM (≈ 25 µg/mL) against Bacillus cereus; 189 µM (≈ 50 µg/mL) against Candida albicans.

With `C=C1C(=O)OC[C@H]1[C@H](/C=C(\C)CC(=O)C=C(C)C)OC(C)=O`, the MIC against Escherichia coli was found to be 81.7 µM (≈ 25 µg/mL); in the assay on Proteus mirabilis it was 163 µM (≈ 50.1 µg/mL); in assay [1], 81.7 µM (≈ 25 µg/mL); with Pseudomonas aeruginosa it was 163 µM (≈ 50.1 µg/mL); in the assay on Pseudomonas tolaasii it was 163 µM (≈ 50.1 µg/mL); against Salmonella enteritidis it was 163 µM (≈ 50.1 µg/mL). Also, the MIC in the assay with Staphylococcus aureus worked out at 81.7 µM (≈ 25 µg/mL); against Micrococcus luteus [2], 81.7 µM (≈ 25 µg/mL); in the assay with Micrococcus luteus [3] it was 40.8 µM (≈ 12.5 µg/mL); against Bacillus cereus, 81.7 µM (≈ 25 µg/mL); against Candida albicans, 81.7 µM (≈ 25 µg/mL).

For `C=C1CC[C@]2(C)CC[C@]3(C)[C@H](CC[C@@H]4[C@@]5(C)CC[C@H](O)C(C)(C)[C@@H]5CC[C@]43C)[C@@H]2[C@@H]1C`, the MIC worked out at 117 µM (≈ 50.1 µg/mL) in the assay with Escherichia coli; 117 µM (≈ 50.1 µg/mL) with Proteus mirabilis; 29.3 µM (≈ 12.5 µg/mL) in [1]; 117 µM (≈ 50.1 µg/mL) in the assay on Pseudomonas aeruginosa; 117 µM (≈ 50.1 µg/mL) against Pseudomonas tolaasii; 117 µM (≈ 50.1 µg/mL) against Salmonella enteritidis. Moreover, the MIC in the assay with Staphylococcus aureus came to 29.3 µM (≈ 12.5 µg/mL); with Micrococcus luteus [2], 58.7 µM (≈ 25 µg/mL); in the assay on Micrococcus luteus [3] it was 14.7 µM (≈ 6.27 µg/mL); against Bacillus cereus, 58.7 µM (≈ 25 µg/mL); against Candida albicans, 117 µM (≈ 50.1 µg/mL).
